The source made the active and inactive calls. The calls are words filed in the database; no cut-off is given here.
What was measured:
[1] = target: T1, Protein deacetylase HDAC6 (Homo sapiens) (UniProt Q9UBN7); experiment: Inhibition of HDAC6 in human RH4 cells assessed as acetylated alpha-tubulin level at 50 uM incubated for 72 hrs by Western blot analysis; assay type: cell-based
T1 sequence (whole entry): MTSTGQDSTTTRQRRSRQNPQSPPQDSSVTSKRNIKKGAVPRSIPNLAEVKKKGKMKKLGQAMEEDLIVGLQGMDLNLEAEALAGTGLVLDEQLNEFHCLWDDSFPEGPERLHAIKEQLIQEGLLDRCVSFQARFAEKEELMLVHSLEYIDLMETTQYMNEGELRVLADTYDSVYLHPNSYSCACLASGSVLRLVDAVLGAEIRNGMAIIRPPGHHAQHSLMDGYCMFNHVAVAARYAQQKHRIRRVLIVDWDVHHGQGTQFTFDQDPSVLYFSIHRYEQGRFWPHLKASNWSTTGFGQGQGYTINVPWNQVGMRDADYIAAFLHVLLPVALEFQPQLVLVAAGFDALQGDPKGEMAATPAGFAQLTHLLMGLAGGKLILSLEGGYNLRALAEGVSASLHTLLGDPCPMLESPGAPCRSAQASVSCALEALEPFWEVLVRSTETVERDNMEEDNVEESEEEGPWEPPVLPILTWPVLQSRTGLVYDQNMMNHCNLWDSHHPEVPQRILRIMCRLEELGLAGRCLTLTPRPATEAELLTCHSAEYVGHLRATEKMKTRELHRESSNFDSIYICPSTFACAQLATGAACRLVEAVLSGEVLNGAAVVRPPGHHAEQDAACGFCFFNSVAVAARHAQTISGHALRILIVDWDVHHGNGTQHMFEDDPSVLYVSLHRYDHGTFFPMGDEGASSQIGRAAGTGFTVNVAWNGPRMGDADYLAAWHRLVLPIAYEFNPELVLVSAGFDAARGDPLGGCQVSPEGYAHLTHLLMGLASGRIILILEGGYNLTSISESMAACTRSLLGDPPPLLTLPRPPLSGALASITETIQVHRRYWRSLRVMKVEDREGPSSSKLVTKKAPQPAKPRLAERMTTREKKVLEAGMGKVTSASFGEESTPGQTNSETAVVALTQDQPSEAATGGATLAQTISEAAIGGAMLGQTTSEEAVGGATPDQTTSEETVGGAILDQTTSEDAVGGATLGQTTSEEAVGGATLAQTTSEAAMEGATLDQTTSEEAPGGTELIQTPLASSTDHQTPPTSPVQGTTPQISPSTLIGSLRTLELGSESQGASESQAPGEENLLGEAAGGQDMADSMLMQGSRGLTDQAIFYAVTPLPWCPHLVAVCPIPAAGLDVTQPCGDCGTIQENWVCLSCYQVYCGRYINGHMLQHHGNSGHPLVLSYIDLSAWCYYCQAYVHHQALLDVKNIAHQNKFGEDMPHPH

U-937 [2] = experiment: Cytotoxicity against human U937 cells assessed as combinational index measured at fraction affected value of […] in presence of vorinostat at 25 uM incubated for 72 hrs by CellTiter-Glo Luminescent cell viability assay; assay type: functional
[3] = target: T2, Histone-lysine N-methyltransferase EZH2 (Homo sapiens, UniProt Q15910); experiment: Inhibition of EZH2 in human RH4 cells assessed as H3K27me3 level at 50 uM in presence of vorinostat incubated for 96 hrs by Western blot analysis (reference value: 1); assay type: cell-based
Summary of the method: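 RH4 cells co-treated with EZH2 inhibitor at 50 μM plus HDAC inhibitor at 0.15 μM; Western blot after 72 or 96 h for H3K27me3 or acetyl-tubulin, vinculin loading control; densitometry normalized to loading control then DMSO vehicle.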
Target sequence in this assay (Q15910 whole entry, looked up): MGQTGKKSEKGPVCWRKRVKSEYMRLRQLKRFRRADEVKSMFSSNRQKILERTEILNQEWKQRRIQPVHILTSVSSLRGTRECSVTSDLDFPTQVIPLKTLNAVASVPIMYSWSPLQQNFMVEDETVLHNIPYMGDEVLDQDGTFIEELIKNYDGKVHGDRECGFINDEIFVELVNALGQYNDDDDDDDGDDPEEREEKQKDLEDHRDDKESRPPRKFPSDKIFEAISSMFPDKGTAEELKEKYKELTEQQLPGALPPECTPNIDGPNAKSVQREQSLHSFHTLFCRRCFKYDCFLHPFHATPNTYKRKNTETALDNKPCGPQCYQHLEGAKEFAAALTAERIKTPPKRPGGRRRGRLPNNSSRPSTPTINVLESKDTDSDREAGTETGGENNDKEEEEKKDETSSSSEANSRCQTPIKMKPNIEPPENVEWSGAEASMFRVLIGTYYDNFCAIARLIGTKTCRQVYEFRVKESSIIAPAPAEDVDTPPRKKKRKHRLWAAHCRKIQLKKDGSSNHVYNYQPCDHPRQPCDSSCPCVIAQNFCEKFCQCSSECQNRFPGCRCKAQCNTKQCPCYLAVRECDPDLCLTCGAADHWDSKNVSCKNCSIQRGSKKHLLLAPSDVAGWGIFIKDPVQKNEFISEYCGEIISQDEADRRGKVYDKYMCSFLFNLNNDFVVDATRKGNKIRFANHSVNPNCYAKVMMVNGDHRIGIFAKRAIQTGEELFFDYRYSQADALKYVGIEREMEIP

[4] = Cytotoxicity against human RH4 cells assessed as reduction in cell viability at 50 uM in presence of vorinostat incubated for 72 hrs by CellTiter-Glo Luminescent cell viability assay relative to control; assay type: functional; conditions: Rh4, 72 h
Summary of the method: (§1)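 Viability after 72 h of single-agent or combined treatment with the HDAC inhibitor (0.05–0.25 μM) and the EZH2 inhibitor. EZH2 inhibitor range: U937 5–25 μM; RH4 10–50 μM. Synergy was assessed by combination index and isobologram analysis.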

[5] = target: T2, Histone-lysine N-methyltransferase EZH2; experiment: Inhibition of human EZH2 using core histone as substrate incubated for 1 hr by fluorescence based assay
Target sequence in this assay (Q15910 whole entry): as the sequence (Q15910 whole entry, looked up) above

[6] = target: T1, Protein deacetylase HDAC6 (Homo sapiens); experiment: Inhibition of HDAC6 in human RH4 cells assessed as acetylated alpha-tubulin level at 50 uM incubated for 96 hrs by Western blot analysis; assay type: cell-based
[7] = Cytotoxicity against human RH4 cells assessed as combinational index measured at fraction affected value of 0.45 in presence of vorinostat at 20 uM incubated for 72 hrs by CellTiter-Glo Luminescent cell viability assay; assay type: functional; summary of the method: as §1
[8] = Induction of apoptosis in human RH4 cells assessed as viable cells at 14 uM incubated for 72 hrs by annexin V-FITC staining based flow cytometry (reference value: 86.6 %); assay type: functional; conditions: Rh4, 72 h, read-out: Activity
Homo sapiens = species on record: Homo sapiens; experiment: Induction of differentiation of human RH4 cells assessed as increase in myogenin level at 7 uM incubated for 96 hrs by Western blot analysis; assay type: functional
Summary of the method: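 Myogenin was measured by Western blot in RH4 cells treated at 7 and 14 μM for 48, 72 and 96 h. Vinculin served as the loading control.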

[9] = Induction of apoptosis in human RH4 cells assessed as viable cells at 28 uM incubated for 72 hrs by annexin V-FITC staining based flow cytometry (reference value: 86.6 %); assay type: functional; conditions: Rh4, 72 h, read-out: Activity
[10] = target: T3, Protein deacetylase HDAC6 (Homo sapiens, UniProt Q9UBN7); experiment: Inhibition of human recombinant HDAC6 using AMC-K(Ac)GL as substrate by fluorescence based assay
T3 sequence (Q9UBN7 whole entry): T1 sequence (whole entry)

[11] = Cytotoxicity against human RH4 cells assessed as reduction in cell viability at 35 uM incubated for 96 hrs by CellTiter-Glo Luminescent cell viability assay relative to control; assay type: functional; conditions: Rh4, 96 h
Summary of the method: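 Viability of U937 (5–25 μM) and RH4 (5–35 μM) cells after 48, 72 and 96 h of treatment at increasing concentrations.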

U-937 [12] = experiment: Cell cycle arrest in human U937 cells assessed as subG1 accumulation at 25 uM incubated for 72 hrs by propidium iodide staining based flow cytometry (reference value: 4.9 %); assay type: functional
Histone deacetylase 1 = Histone deacetylase 1 (Homo sapiens, UniProt Q13547); experiment: Inhibition of human recombinant HDAC1 using AMC-K(Ac)GL as substrate by fluorescence based assay
[13] = Induction of apoptosis in human RH4 cells assessed as late apoptotic cells at 14 uM incubated for 72 hrs by annexin V-FITC staining based flow cytometry (reference value: 2.1 %); assay type: functional
Histone deacetylase 5 = Histone deacetylase 5 (Homo sapiens, UniProt Q9UQL6); experiment: Inhibition of human recombinant HDAC5 using AMC-K(TFA)GL as substrate by fluorescence based assay
[14] = Cell cycle arrest in human RH4 cells assessed as S accumulation at 14 uM incubated for 72 hrs by propidium iodide staining based flow cytometry (reference value: 29.9 %); assay type: functional
U-937 [15] = experiment: Induction of apoptosis in human U937 cells assessed as viable cells at 10 uM incubated for 72 hrs by annexin V-FITC staining based flow cytometry (reference value: 95.4 %); assay type: functional; conditions: U-937, 72 h, read-out: Activity

Chain of Histone deacetylase 5 (Q9UQL6 whole entry): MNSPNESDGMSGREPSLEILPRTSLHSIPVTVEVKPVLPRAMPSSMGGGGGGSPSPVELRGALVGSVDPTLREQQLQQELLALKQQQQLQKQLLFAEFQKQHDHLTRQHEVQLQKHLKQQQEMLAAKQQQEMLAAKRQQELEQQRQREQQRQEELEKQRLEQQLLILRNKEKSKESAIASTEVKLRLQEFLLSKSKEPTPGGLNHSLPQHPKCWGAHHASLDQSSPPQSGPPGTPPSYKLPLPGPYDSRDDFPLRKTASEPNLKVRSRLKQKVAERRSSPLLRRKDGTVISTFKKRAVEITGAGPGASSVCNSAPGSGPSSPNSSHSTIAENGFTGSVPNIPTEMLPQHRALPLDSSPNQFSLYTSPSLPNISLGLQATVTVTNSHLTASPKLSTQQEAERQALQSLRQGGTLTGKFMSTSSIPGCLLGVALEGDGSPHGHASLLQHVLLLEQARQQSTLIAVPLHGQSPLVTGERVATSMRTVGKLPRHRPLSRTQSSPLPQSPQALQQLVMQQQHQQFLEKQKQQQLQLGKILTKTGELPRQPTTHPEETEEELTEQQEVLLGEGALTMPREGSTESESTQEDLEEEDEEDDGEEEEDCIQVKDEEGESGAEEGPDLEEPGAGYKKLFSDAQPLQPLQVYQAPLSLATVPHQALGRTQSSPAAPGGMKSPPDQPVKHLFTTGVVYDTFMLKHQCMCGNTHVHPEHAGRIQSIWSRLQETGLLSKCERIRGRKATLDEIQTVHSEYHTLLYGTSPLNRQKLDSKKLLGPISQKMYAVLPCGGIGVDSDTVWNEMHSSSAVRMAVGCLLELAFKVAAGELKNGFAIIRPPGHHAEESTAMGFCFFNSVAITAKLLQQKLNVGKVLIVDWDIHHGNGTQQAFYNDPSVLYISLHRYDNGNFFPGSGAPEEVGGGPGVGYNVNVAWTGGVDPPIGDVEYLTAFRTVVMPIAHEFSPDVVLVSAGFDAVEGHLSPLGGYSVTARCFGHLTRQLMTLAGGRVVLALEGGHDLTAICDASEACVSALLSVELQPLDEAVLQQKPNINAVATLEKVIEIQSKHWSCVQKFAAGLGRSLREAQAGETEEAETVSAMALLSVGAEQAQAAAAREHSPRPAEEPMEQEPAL
Chain of Histone deacetylase 1 (Q13547 whole entry): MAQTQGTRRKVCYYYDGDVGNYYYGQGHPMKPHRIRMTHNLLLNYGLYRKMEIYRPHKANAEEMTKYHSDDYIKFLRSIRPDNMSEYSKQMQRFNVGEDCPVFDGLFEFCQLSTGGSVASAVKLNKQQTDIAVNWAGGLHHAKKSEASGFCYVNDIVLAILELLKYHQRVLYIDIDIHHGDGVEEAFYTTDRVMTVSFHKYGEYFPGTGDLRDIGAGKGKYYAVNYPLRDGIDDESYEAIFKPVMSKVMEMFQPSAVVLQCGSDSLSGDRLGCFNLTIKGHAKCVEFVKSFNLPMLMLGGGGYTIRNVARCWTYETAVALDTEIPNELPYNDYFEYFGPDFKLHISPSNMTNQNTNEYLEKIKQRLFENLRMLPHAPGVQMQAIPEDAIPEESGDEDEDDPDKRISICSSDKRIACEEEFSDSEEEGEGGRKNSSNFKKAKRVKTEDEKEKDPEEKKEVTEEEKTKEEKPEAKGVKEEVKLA

fold change (FC) [1] | fold change (FC) [3] | IC50 [5] [µM] | fold change (FC) [6] | IC50 [10] [µM] | IC50 (Histone deacetylase 1) [µM] | IC50 (Histone deacetylase 5) [µM] | Structure (SMILES) | CI (U-937 [2]) | inhibition at 50 µM [4] [%] | CI [7] | viability at 14 µM [8] [%] | Activity (Homo sapiens) | viability at 28 µM [9] [%] | inhibition at 35 µM [11] [%] | Activity (U-937 [12]) [%] | Activity [13] [%] | Activity [14] [%] | viability at 10 µM (U-937 [15]) [%]
0.6 | 0.2 | 5.78 | 1.4 |  |  |  | Cc1cc(C)c(CNC(=O)c2cc(C)n(-c3ccccc3)c2C)c(=O)[nH]1 | 0.04 | > 60 | 0.49 |  |  |  |  |  |  |  | 
 |  | 7.37 |  | 0.005 | 0.43 | 16.6 | Cc1cc(C)c(CNC(=O)c2cc(C)n(-c3cccc(NC(=O)CCCCCCC(=O)NO)c3)c2C)c(=O)[nH]1 |  |  |  | 82.5 | Active | 68.7 | 90 | 36.1 | 3.2 | 30.3 | 95

Source: ChEMBL document CHEMBL4613315, “Design of First-in-Class Dual EZH2/HDAC Inhibitor: Biochemical Activity and Biological Evaluation in Cancer Cells” (ACS Med Chem Lett, 2020)
